Measurements published in ChEMBL document CHEMBL2046333, “Antiprotozoal and antimicrobial compounds from the plant pathogen Septoria pistaciarum” (J Nat Prod, 2012).
≈ marks a conversion by molar mass, not a printed value. Calls of active or inactive are those of the source. The rule behind the calls is not given here.

Tests used:
[1] = test system: Agrostis stolonifera; test: Phytotoxic activity against Agrostis stolonifera at 1.62 mM; assay type: functional, organism-based
How it was run: (§1)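 Compound (1 mg) dissolved in 100 μL acetone; 20 μL spotted on filter paper, air-dried 30 min. Paper placed in well, 200 μL water added. Bentgrass (Agrostis stolonifera) or lettuce (Lactuca sativa cv. L., Iceberg) seeds used. Solvent controls treated identically. Growth scored visually from 0 (no effect) to 5 (no growth).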

[2] = test system: Vero; test: Cytotoxicity against african green monkey Vero cells; assay type: cell-based, Chlorocebus sabaeus
How it was run: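 Mammalian cells (Vero, LLC-PK11, SK-MEL, KB, BT-549, SK-OV-3) exposed to compound; viable cells counted by Neutral Red dye uptake; IC50 taken from dose-response curves.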

[3] = test system: Plasmodium falciparum; test: Antimalarial activity against chloroquine-resistant Plasmodium falciparum W2 infected in RBC assessed as parasite LDH activity after 72 hrs; assay type: functional, organism-based; conditions: W2, 72 h
[4] = test system: Plasmodium falciparum; test: Antimalarial activity against chloroquine-sensitive Plasmodium falciparum D6 infected in RBC assessed as parasite LDH activity after 72 hrs; assay type: functional, organism-based; conditions: D6, 72 h
[5] = Selectivity index, ratio of IC50 for african green monkey Vero cells to IC50 for chloroquine-sensitive Plasmodium falciparum D6; assay type: toxicity, cell-based; conditions: read-out: Ratio IC50
How it was run: (§2)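 Selectivity index is the IC50 for Vero-cell cytotoxicity (Neutral Red viability) divided by the IC50 against P. falciparum D6 or W2 (from dose-response curves).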

[6] = Selectivity index, ratio of IC50 for african green monkey Vero cells to IC50 for chloroquine-resistant Plasmodium falciparum W2; assay type: toxicity, cell-based; conditions: read-out: Ratio IC50; how it was run: as §2
[7] = Cytotoxicity against pig LLC-PK11 cells assessed as viable cells by neutral red dye method; assay type: cell-based; conditions: Sus scrofa
[8] = test system: BT-549; test: Cytotoxicity against human BT549 cells assessed as viable cells by neutral red dye method; assay type: functional, cell-based
[9] = test system: KB; test: Cytotoxicity against human KB cells assessed as viable cells by neutral red dye method; assay type: functional, cell-based
[10] = test system: Lactuca sativa; test: Phytotoxic activity against Lactuca sativa cv. L. at 1.62 mM; assay type: functional, organism-based; how it was run: as §1
[11] = test system: SK-OV-3; test: Cytotoxicity against human SKOV3 cells assessed as viable cells by neutral red dye method; assay type: functional, cell-based
[12] = test system: SK-MEL; test: Cytotoxicity against human SK-MEL cells assessed as viable cells by neutral red dye method; assay type: functional, cell-based
[13] = test system: Leishmania donovani; test: Antileishmanial activity against Leishmania donovani promastigotes; assay type: functional, organism-based
How it was run: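 Compounds were tested in vitro on cultured L. donovani promastigotes, with pentamidine and amphotericin B as standard controls. IC50 and IC90 (50% and 90% growth inhibition) were computed from growth-inhibition curves.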

[14] = test system: Staphylococcus aureus; test: Antimicrobial activity against methicillin-resistant Staphylococcus aureus ATCC 33591 by CLSI M7-A5 method; assay type: functional
[15] = test system: Lactuca sativa; test: Phytotoxic activity against Lactuca sativa cv. L. at 1.87 mM; assay type: functional, organism-based
How it was run: (§3)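 Seeds were bentgrass (Agrostis stolonifera) and lettuce (cv. Iceberg), in multiwell plates. Compound was dissolved at 1 mg per 100 μL acetone, and a 20 μL aliquot was dried onto filter paper for 30 min under airflow. Water was then added. Acetone solvent controls were handled identically. Growth was scored visually from 0 (no effect) to 5 (no growth).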

[16] = test system: Staphylococcus aureus; test: Antimicrobial activity against methicillin-sensitive Staphylococcus aureus ATCC 29213 by CLSI M7-A5 method; assay type: functional
[17] = test system: Agrostis stolonifera; test: Phytotoxic activity against Agrostis stolonifera at 1.87 mM; assay type: functional, organism-based; how it was run: as §3
[18] = test system: Lactuca sativa; test: Phytotoxic activity against Lactuca sativa cv. L. at 1.73 mM; assay type: functional, organism-based; how it was run: as §1
[19] = test system: Agrostis stolonifera; test: Phytotoxic activity against Agrostis stolonifera at 1.73 mM; assay type: functional, organism-based; how it was run: as §1
[20] = test system: Candida albicans; test: Antifungal activity against Candida albicans ATCC 90028 by broth dilution method; assay type: functional, organism-based
How it was run: (§4)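 Broth dilution run as a modified CLSI susceptibility method. Amphotericin B was included as the antifungal drug control in each assay.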

[21] = test system: Pichia kudriavzevii; test: Antifungal activity against Candida krusei ATCC 6258 by broth dilution method; assay type: functional, organism-based; how it was run: as §4
[22] = test system: Aspergillus fumigatus; test: Antifungal activity against Aspergillus fumigatus ATCC 90906 by broth dilution method; assay type: functional, organism-based; how it was run: as §4
[23] = test system: Nakaseomyces glabratus; test: Antifungal activity against Candida glabrata ATCC 90030 by broth dilution method; assay type: functional, organism-based; how it was run: as §4
[24] = test system: Cryptococcus neoformans; test: Antifungal activity against Cryptococcus neoformans ATCC 90113 by broth dilution method; assay type: functional, organism-based; how it was run: as §4
[25] = Chlorocebus sabaeus, Vero, read-out: IC50

IC90 [13]	SMILES	IC50 [2, 25]	IC50 [3]	IC50 [4]	selectivity ratio [5]	selectivity ratio [6]	IC50 [7]	IC50 [8]	IC50 [9]	IC50 [11]	IC50 [12]	IC50 [13]	IC50 ([2]; vero)	further results
–	CCN(CC)CCCC(C)Nc1ccnc2cc(Cl)ccc12 (configuration not stated) [CHLOROQUINE]	–	–	–	–	–	–	–	–	–	–	–	Non-toxic	–
–	C[C@@H]1CC[C@H]2[C@@H](C)C(=O)O[C@@H]3O[C@@]4(C)CC[C@@H]1[C@]32OO4 [ARTEMISININ]	–	–	0.02 µM	–	–	–	–	–	–	–	–	Non-toxic	–
–	CC[C@@H](C)[C@H]1O[C@@H](c2c(OC)c(-c3ccccc3)c[n+]([O-])c2OC)[C@H](C)C[C@@H]1C	–	6.51 µM	6.76 µM	> 1.1	> 1.2	–	–	–	–	–	–	Non-toxic	–
–	COc1c(C[C@@H](C)OC(C)=O)c2c3c(C[C@@H](C)O)c(OC)c(=O)c4c(O)cc5c(c6c(cc(O)c(c1=O)c62)OCO5)c43	5.21 µM	3.12 µM	2.78 µM	1.9	1.7	10.1 µM	8.6 µM	8.5 µM	4 µM	3.8 µM	1.7 µM	–	Activity [18]: Active; Activity [19]: Active
0.38 µM	C[C@@H]1[C@H](O)[C@@H](C)/C=C/C=C/C=C/C=C/C=C/C=C/C=C/[C@H](O[C@@H]2O[C@H](C)[C@@H](O)[C@H](N)[C@@H]2O)C[C@@H]2O[C@](O)(C[C@@H](O)C[C@@H](O)[C@H](O)CC[C@@H](O)C[C@@H](O)CC(=O)O[C@H]1C)C[C@H](O)[C@H]2C(=O)O [AMPHOTERICIN B]	–	–	–	–	–	–	–	–	–	–	0.18 µM	–	–
0.29 µM	CC[C@@H](C)[C@H]1O[C@@H](c2c(O)c(-c3ccccc3)cn(O)c2=O)[C@H](C)C[C@@H]1C [SEPTORIAMYCIN A]	–	–	–	–	–	–	–	–	–	–	0.11 µM	–	Activity [20]: Active; Activity [21]: Active; Activity [22]: Active; Activity [23]: Active; Activity [24]: Active
5.58 µM	N=C(N)c1ccc(OCCCCCOc2ccc(C(=N)N)cc2)cc1 [PENTAMIDINE]	–	–	–	–	–	–	–	–	–	–	2.9 µM	–	–

SMILES	IC90 [13]	IC50 [2, 25]	IC50 [3]	IC50 [4]	selectivity ratio [5]	selectivity ratio [6]	IC50 [7]	IC50 [8]	IC50 [9]	IC50 [11]	IC50 [12]	IC50 [13]	IC50 ([2]; vero)	further results
COc1c(C[C@@H](C)OC(C)=O)c2c3c(C[C@@H](C)OC(C)=O)c(OC)c(=O)c4c(O)cc5c(c6c(cc(O)c(c1=O)c62)OCO5)c43	9.7 µM	4.53 µM	1.94 µM	2.75 µM	1.6	2.3	9.4 µM	8.7 µM	8.7 µM	4.8 µM	4.9 µM	3.1 µM	–	Activity [1]: Active; Activity [10]: Active
COc1c(C[C@@H](C)O)c2c3c(C[C@@H](C)O)c(OC)c(=O)c4c(O)cc5c(c6c(cc(O)c(c1=O)c62)OCO5)c43	2.81 µM	5.24 µM	1.62 µM	1.08 µM	4.8	3.2	3.9 µM	10.8 µM	7.1 µM	3.7 µM	3.6 µM	1.14 µM	–	MIC [14]: 9.4 µM (≈ 5.02 µg/mL); Activity [15]: Active; MIC [16]: 4.7 µM (≈ 2.51 µg/mL); Activity [17]: Active
